Results from ChEMBL document CHEMBL1759942, “Synthesis and biological activity of 2-(bis((1,3,4-oxadiazolyl/1,3,4-thiadiazolyl)methylthio)methylene)malononitriles” (2011).
Values after ≈ are worked out from the molar mass of the structure shown.

Experiments:
Format in all cases: functional
[1] = system: Staphylococcus aureus; assay: Antibacterial activity against Staphylococcus aureus assessed as zone of inhibition at 100 ug/ml after 24 hrs by disc diffusion method; details: read-out: DIZ
Method in brief: (§1)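 Agar disc diffusion on nutrient agar plates pre-inoculated separately with each bacterium. Sterile 6 mm paper discs were moistened with compound solution in DMSO at 100 or 200 per disc and placed on the plates. Plates were incubated at 37 °C, and growth-inhibition zone diameter was measured after 24 h. Chloramphenicol served as the reference drug.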

[2] = system: Staphylococcus aureus; assay: Antibacterial activity against Staphylococcus aureus assessed as zone of inhibition at 200 ug/ml after 24 hrs by disc diffusion method; details: read-out: DIZ; method in brief: as §1
[3] = system: Bacillus subtilis; assay: Antibacterial activity against Bacillus subtilis assessed as zone of inhibition at 100 ug/ml after 24 hrs by disc diffusion method; details: read-out: DIZ; method in brief: as §1
[4] = system: Bacillus subtilis; assay: Antibacterial activity against Bacillus subtilis assessed as zone of inhibition at 200 ug/ml after 24 hrs by disc diffusion method; details: read-out: DIZ; method in brief: as §1
[5] = system: Escherichia coli; assay: Antibacterial activity against Escherichia coli assessed as zone of inhibition at 100 ug/ml after 24 hrs by disc diffusion method; details: read-out: DIZ; method in brief: as §1
[6] = system: Escherichia coli; assay: Antibacterial activity against Escherichia coli assessed as zone of inhibition at 200 ug/ml after 24 hrs by disc diffusion method; details: read-out: DIZ; method in brief: as §1
[7] = system: Klebsiella pneumoniae; assay: Antibacterial activity against Klebsiella pneumoniae assessed as zone of inhibition at 100 ug/ml after 24 hrs by disc diffusion method; details: read-out: DIZ; method in brief: as §1
[8] = system: Klebsiella pneumoniae; assay: Antibacterial activity against Klebsiella pneumoniae assessed as zone of inhibition at 200 ug/ml after 24 hrs by disc diffusion method; details: read-out: DIZ; method in brief: as §1
[9] = system: Fusarium solani; assay: Antifungal activity against Fusarium solani assessed as zone of inhibition at 100 ug/ml after 48 hrs by disc diffusion method; details: read-out: DIZ
Method in brief: (§2)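 Fungi were grown on potato dextrose agar at 25 °C for 3 days, and spore suspensions were adjusted to 10⁶ spores/ml. In the disc diffusion test, inoculated plates received 6 mm paper discs moistened with compound in DMSO at 100 or 200 per disc. Plates were incubated at 37 °C, and inhibition zone diameter was read at 48 h. Ketoconazole was the standard.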

[10] = system: Fusarium solani; assay: Antifungal activity against Fusarium solani assessed as zone of inhibition at 200 ug/ml after 48 hrs by disc diffusion method; details: read-out: DIZ; method in brief: as §2
[11] = system: Curvularia lunata; assay: Antifungal activity against Curvularia lunata assessed as zone of inhibition at 100 ug/ml after 48 hrs by disc diffusion method; details: read-out: DIZ; method in brief: as §2
[12] = system: Curvularia lunata; assay: Antifungal activity against Curvularia lunata assessed as zone of inhibition at 200 ug/ml after 48 hrs by disc diffusion method; details: read-out: DIZ; method in brief: as §2
[13] = system: Aspergillus niger; assay: Antifungal activity against Aspergillus niger assessed as zone of inhibition at 100 ug/ml after 48 hrs by disc diffusion method; details: read-out: DIZ; method in brief: as §2
[14] = system: Aspergillus niger; assay: Antifungal activity against Aspergillus niger assessed as zone of inhibition at 200 ug/ml after 48 hrs by disc diffusion method; details: read-out: DIZ; method in brief: as §2
[15] = system: Staphylococcus aureus; assay: Antibacterial activity against Staphylococcus aureus after 24 hrs by microdilution method
Method in brief: (§3)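 MIC by microdilution susceptibility testing in tubes. Incubation was at 36 °C for 24 h (bacteria) or 48 h (fungi). MIC was recorded as the lowest compound concentration giving no turbidity, i.e. no visible growth. Chloramphenicol was the antibacterial reference and ketoconazole the antifungal standard.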

[16] = system: Bacillus subtilis; assay: Antibacterial activity against Bacillus subtilis after 24 hrs by microdilution method; method in brief: as §3
[17] = system: Escherichia coli; assay: Antibacterial activity against Escherichia coli after 24 hrs by microdilution method; method in brief: as §3
[18] = system: Klebsiella pneumoniae; assay: Antibacterial activity against Klebsiella pneumoniae after 24 hrs by microdilution method; method in brief: as §3
[19] = system: Fusarium solani; assay: Antifungal activity against Fusarium solani after 48 hrs by microdilution method; method in brief: as §3
[20] = system: Curvularia lunata; assay: Antifungal activity against Curvularia lunata after 48 hrs by microdilution method; method in brief: as §3
[21] = system: Aspergillus niger; assay: Antifungal activity against Aspergillus niger after 48 hrs by microdilution method; method in brief: as §3
[22] = Antioxidant activity against nitric oxide scavenging activity at 100 uM after 120 mins by spectrophotometric analysis at pH 7.4
Method in brief: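 Nitric oxide scavenging: test compounds at 100 in dioxane/methanol were incubated at 25 °C for 120 min, with a solvent-only control. At intervals, 0.5 ml samples were mixed with an equal volume of Griess reagent (1% sulfanilamide, 0.1% N-naphthylethylenediamine dihydrochloride, 2% o-phosphoric acid). Absorbance of the azo chromophore was then measured.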

[23] = system: Radical scavenging activity; assay: Antioxidant activity against DPPH free radical scavenging activity at 100 uM after 20 mins by spectrophotometric analysis at pH 7.5
Method in brief: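 DPPH assay: compound solutions at 100 were added to DPPH at 100 in dioxane/methanol and held at ambient temperature for 20 min. Absorbance was read at 517 nm, and the test–control difference was expressed as percent DPPH radical scavenging.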

SMILES	zone of inhibition at 100 µg/mL [1] [mm]	zone of inhibition at 200 µg/mL [2] [mm]	zone of inhibition at 100 µg/mL [3] [mm]	zone of inhibition at 200 µg/mL [4] [mm]	zone of inhibition at 100 µg/mL [5] [mm]	zone of inhibition at 200 µg/mL [6] [mm]	zone of inhibition at 100 µg/mL [7] [mm]	zone of inhibition at 200 µg/mL [8] [mm]	zone of inhibition at 100 µg/mL [9] [mm]	zone of inhibition at 200 µg/mL [10] [mm]	zone of inhibition at 100 µg/mL [11] [mm]	zone of inhibition at 200 µg/mL [12] [mm]	zone of inhibition at 100 µg/mL [13] [mm]	zone of inhibition at 200 µg/mL [14] [mm]	MIC [15] [µg/mL]	MIC [16] [µg/mL]	MIC [17] [µg/mL]	MIC [18] [µg/mL]	inhibition [22] [%]	inhibition [23] [%]	other results
N#CC(C#N)=C(SCc1nnc(-c2ccccc2)s1)SCc1nnc(-c2ccccc2)s1	24	26	23	27	21	24	23	24	25	28	26	28	21	24	200 (≈ 408 µM)	100 (≈ 204 µM)	200 (≈ 408 µM)	200 (≈ 408 µM)	25.8	26.3	MIC [19]: 100 µg/mL (≈ 204 µM); MIC [20]: 100 µg/mL (≈ 204 µM); MIC [21]: 100 µg/mL (≈ 204 µM)
CCOC(=O)CSC(SCC(=O)OCC)=C(C#N)C#N	10	14	12	14	7	9	–	8	13	15	12	15	9	12	–	–	–	–	45.8	46.3	–
Cc1ccc(-c2nnc(CSC(SCc3nnc(-c4ccc(C)cc4)o3)=C(C#N)C#N)o2)cc1	10	13	10	12	–	–	–	11	15	17	13	14	10	11	–	–	–	–	54.3	52.5	–
N#CC(C#N)=C(SCc1nnc(-c2ccc(Cl)cc2)s1)SCc1nnc(-c2ccc(Cl)cc2)s1	32	35	30	32	25	26	23	25	30	32	32	34	26	29	100 (≈ 179 µM)	50 (≈ 89.4 µM)	200 (≈ 357 µM)	200 (≈ 357 µM)	29.4	30.2	MIC [19]: 50 µg/mL (≈ 89.4 µM); MIC [20]: 50 µg/mL (≈ 89.4 µM); MIC [21]: 100 µg/mL (≈ 179 µM)
O=C1O[C@H]([C@@H](O)CO)C(O)=C1O	–	–	–	–	–	–	–	–	–	–	–	–	–	–	–	–	–	–	94.9	95.3	–
N#CC(C#N)=C(SCc1nnc(-c2ccccc2)o1)SCc1nnc(-c2ccccc2)o1	12	14	12	16	8	10	9	12	18	21	15	17	12	14	–	–	–	–	65.4	63.5	–
Cc1ccc(-c2nnc(CSC(SCc3nnc(-c4ccc(C)cc4)s3)=C(C#N)C#N)s2)cc1	19	25	19	24	17	24	18	22	23	25	25	26	18	21	–	–	–	–	22.3	21.6	–
N#CC(C#N)=C(SCc1nnc(-c2ccc(Cl)cc2)o1)SCc1nnc(-c2ccc(Cl)cc2)o1	16	20	13	16	8	11	8	12	20	22	16	19	14	17	–	–	–	–	72.5	73.7	–
O=C(N[C@H](CO)[C@H](O)c1ccc([N+](=O)[O-])cc1)C(Cl)Cl [CHLORAMPHENICOL]	35	39	38	41	40	44	42	45	–	–	–	–	–	–	6.25 (≈ 19.3 µM)	6.25 (≈ 19.3 µM)	6.25 (≈ 19.3 µM)	12.5 (≈ 38.7 µM)	–	–	–
CC(=O)N1CCN(c2ccc(OCC3COC(Cn4ccnc4)(c4ccc(Cl)cc4Cl)O3)cc2)CC1 (stereo not given) [KETOCONAZOLE]	–	–	–	–	–	–	–	–	38	42	41	44	36	39	–	–	–	–	–	–	MIC [19]: 12.5 µg/mL (≈ 23.5 µM); MIC [20]: 6.25 µg/mL (≈ 11.8 µM); MIC [21]: 6.25 µg/mL (≈ 11.8 µM)
